According to publication PMC5458759 (Genes & Development, 2017):
Values belong to the molecule of their own block, whether it stands above or below them.

Assays:
[1] = system: ERL1^LRR; assay: Biochemical assay of EPFL8 interaction; type: binding, Arabidopsis; conditions: Supplemental Fig. S11
[2] = system: ER^LRR; assay: Pull-down assay with 6xHis-tagged ER^LRR; type: binding, Arabidopsis; conditions: Ni resin, SDS-PAGE, Coomassie blue; without TMM^LRR
Summary of the method: (§1)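 Purified C-terminal 6xHis-tagged receptor LRR, from High Five cells, was mixed with excess EPF-family peptide and Ni resin for 30 min on ice. The resin was washed four times in 25 mM Tris pH 8.0, 250 mM NaCl, 15 mM imidazole, then heated 5 min at 100°C in SDS loading buffer. Bound protein was detected by SDS-PAGE with Coomassie staining.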

[3] = system: ERL1^LRR; assay: Pull-down assay with 6xHis-tagged ERL1^LRR; type: binding, Arabidopsis; conditions: Ni resin, SDS-PAGE, Coomassie blue; without TMM^LRR
Summary of the method: as §1

[4] = system: ERL2^LRR; assay: Pull-down assay with 6xHis-tagged ERL2^LRR; type: binding, Arabidopsis; conditions: Ni resin, SDS-PAGE, Coomassie blue; without TMM^LRR
Summary of the method: as §1

[5] = system: ER^LRR; assay: Gel filtration assay with ER^LRR; type: binding, Arabidopsis; conditions: 10 mM Bis-Tris pH 6.0, 100 mM NaCl; incubated 30 min at 4°C
Summary of the method: (§2)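 LRR ectodomains were expressed in High Five insect cells by baculovirus at 22°C; for complexes, the ERf and TMM viruses were added together. Protein was purified from the supernatant by Ni-NTA and then size exclusion. Receptor and EPF-family peptide were mixed, held 30 min at 4°C, then run on Superdex 200 in 10 mM Bis-Tris pH 6.0, 100 mM NaCl. Fractions were analysed by SDS-PAGE with Coomassie staining.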

[6] = system: ERL1^LRR; assay: Gel filtration assay with ERL1^LRR; type: binding, Arabidopsis; conditions: 10 mM Bis-Tris pH 6.0, 100 mM NaCl; incubated 30 min at 4°C
Summary of the method: as §2

[7] = system: ERL2^LRR; assay: Gel filtration assay with ERL2^LRR; type: binding, Arabidopsis; conditions: 10 mM Bis-Tris pH 6.0, 100 mM NaCl; incubated 30 min at 4°C
Summary of the method: as §2

[8] = system: ERL1^LRR–TMM^LRR complex; assay: Gel filtration assay with ERL1^LRR–TMM^LRR complex; type: binding, Arabidopsis; conditions: 10 mM Bis-Tris pH 6.0, 100 mM NaCl; incubated 30 min at 4°C
Summary of the method: as §2

[9] = system: ER^LRR–TMM^LRR complex; assay: Ligand competition assay, ER^LRR–TMM^LRR; type: binding, Arabidopsis; conditions: 10 µM EPF2-6xHis or EPF1-6xHis, increasing concentrations of EPFL9, 1 h at 4°C
Summary of the method: (§3)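 The ERf–TMM LRR complex was coexpressed in High Five cells and purified by Ni-NTA and gel filtration. It was incubated with 10 µM His-tagged EPF peptide, with or without varying concentrations of competing peptide, for 1 h at 4°C with gentle agitation. The mixture was then passed over Ni beads and washed four times. Eluate was boiled 5 min at 100°C in SDS loading buffer and read by SDS-PAGE with Coomassie staining.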

[10] = system: ERL1^LRR–TMM^LRR complex; assay: Ligand competition assay, ERL1^LRR–TMM^LRR; type: binding, Arabidopsis; conditions: 10 µM EPF2-6xHis or EPF1-6xHis, increasing concentrations of EPFL9, 1 h at 4°C
Summary of the method: as §3

[11] = target: T1, ER^LRR–TMM^LRR complex (Arabidopsis thaliana, UniProt Q42371;Q9SSD1); assay: pull-down
T1 sequence 1: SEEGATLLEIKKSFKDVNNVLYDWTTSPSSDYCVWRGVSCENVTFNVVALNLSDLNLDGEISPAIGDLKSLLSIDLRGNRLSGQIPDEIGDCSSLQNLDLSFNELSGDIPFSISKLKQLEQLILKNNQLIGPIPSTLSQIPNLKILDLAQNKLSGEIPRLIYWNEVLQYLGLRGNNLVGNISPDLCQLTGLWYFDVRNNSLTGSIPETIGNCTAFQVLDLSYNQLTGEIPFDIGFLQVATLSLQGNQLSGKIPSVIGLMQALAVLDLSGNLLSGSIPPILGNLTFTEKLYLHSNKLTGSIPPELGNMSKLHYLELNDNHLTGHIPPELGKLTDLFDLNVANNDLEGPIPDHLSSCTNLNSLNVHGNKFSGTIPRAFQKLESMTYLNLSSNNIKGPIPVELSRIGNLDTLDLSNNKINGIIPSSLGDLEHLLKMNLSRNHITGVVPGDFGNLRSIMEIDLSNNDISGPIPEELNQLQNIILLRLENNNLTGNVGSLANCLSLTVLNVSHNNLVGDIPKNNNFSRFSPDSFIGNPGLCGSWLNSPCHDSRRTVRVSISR
T1 sequence 2: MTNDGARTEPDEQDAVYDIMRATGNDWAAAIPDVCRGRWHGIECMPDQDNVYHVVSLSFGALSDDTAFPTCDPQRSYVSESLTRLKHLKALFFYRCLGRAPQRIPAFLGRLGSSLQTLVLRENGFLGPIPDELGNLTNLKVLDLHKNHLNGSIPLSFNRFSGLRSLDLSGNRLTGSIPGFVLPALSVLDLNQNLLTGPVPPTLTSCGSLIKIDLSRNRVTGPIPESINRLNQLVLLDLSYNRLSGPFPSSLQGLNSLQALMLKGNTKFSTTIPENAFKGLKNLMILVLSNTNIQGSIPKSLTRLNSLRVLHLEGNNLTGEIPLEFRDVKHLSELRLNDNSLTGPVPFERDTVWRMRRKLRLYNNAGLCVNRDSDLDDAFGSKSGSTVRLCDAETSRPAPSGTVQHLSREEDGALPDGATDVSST

[12] = target: T2, ERL1^LRR, extracellular LRR domain of ER-LIKE1 (ERL1) (Arabidopsis thaliana, UniProt C0LGW6 24-580); assay: ITC
T2 sequence: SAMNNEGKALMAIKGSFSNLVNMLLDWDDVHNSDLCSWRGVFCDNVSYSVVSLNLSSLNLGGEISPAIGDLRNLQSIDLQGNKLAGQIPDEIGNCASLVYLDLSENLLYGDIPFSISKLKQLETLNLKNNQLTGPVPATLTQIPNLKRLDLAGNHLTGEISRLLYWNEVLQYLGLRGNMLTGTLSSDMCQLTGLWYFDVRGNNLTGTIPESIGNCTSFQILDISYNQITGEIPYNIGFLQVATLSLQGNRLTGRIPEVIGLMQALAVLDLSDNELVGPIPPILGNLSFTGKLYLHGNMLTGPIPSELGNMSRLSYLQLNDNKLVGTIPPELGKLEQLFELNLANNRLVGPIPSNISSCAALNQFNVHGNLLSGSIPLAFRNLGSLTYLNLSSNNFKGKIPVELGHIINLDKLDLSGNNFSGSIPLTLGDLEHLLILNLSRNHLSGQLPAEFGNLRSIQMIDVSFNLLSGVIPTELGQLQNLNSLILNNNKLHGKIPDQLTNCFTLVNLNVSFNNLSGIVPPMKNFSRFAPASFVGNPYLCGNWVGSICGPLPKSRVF

[13] = target: T3, ERL1^LRR–TMM^LRR complex (Arabidopsis thaliana, UniProt C0LGW6;Q9SSD1); assay: ITC
T3 sequence 1: T2 sequence
T3 sequence 2: T1 sequence 2

[14] = target: T4, ER^LRR, extracellular LRR domain of ERECTA (ER) (Arabidopsis thaliana, UniProt Q42371 24-580); assay: pull-down
T4 sequence: T1 sequence 1

[15] = target: T2, ERL1^LRR, extracellular LRR domain of …; assay: pull-down
[16] = target: T5, ERL2^LRR, extracellular LRR domain of ERL2 (Arabidopsis thaliana, UniProt Q6XAT2 28-580); assay: pull-down
T5 sequence: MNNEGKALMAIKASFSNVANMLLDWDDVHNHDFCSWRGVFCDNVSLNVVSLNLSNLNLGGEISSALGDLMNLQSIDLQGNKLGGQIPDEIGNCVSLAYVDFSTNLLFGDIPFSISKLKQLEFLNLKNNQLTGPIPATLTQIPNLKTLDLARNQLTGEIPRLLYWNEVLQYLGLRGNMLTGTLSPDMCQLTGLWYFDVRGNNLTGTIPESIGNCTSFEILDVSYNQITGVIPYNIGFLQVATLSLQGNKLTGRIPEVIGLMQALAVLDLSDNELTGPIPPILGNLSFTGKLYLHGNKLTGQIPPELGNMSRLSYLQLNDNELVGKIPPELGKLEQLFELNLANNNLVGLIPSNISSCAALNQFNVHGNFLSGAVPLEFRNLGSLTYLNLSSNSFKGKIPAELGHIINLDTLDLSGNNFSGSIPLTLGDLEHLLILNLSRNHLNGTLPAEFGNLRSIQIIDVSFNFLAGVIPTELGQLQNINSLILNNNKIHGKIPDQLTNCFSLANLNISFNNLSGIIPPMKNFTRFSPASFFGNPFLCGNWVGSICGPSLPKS

Molecule: EPFL8: EPF family peptide, residues 46–99 (MGSEPPVCATKCRNCKPCLPYLFDIRGAHDDDDDSEPYYPVKWICRCRDRVFEP)
interaction with ERL1^LRR in the absence of TMM^LRR [1]: interacted

Molecule: EPFL4: EPF family growth regulatory peptide, residues 59–109 (PGSSPPTCRSKCGKCQPCKPVHVPIQPGLSMPLEYYPEAWRCKCGNKLFMP)
interaction with ER^LRR in pull-down [2]: interacted strongly
interaction with ERL1^LRR in pull-down [3]: interacted strongly
interaction with ERL2^LRR in pull-down [4]: interacted strongly
interaction with ER^LRR alone in gel filtration [5]: interacted strongly
interaction with ERL1^LRR alone in gel filtration [6]: interacted strongly
interaction with ERL2^LRR alone in gel filtration [7]: interacted strongly

Molecule: EPFL9: EPF family peptide, residues 58–102, promotes stomatal development (IGSTAPTCTYNECRGCRYKCRAEQVPVEGNDPINSAYHYRCVCHR)
interaction with ERL1^LRR alone in gel filtration [6]: weak interaction
interaction with ERL1^LRR–TMM^LRR in gel filtration (comigration) [8]: much more EPFL9 was shifted to a higher-molecular-weight species and comigrated with the complex
competition: amount of ER^LRR–TMM^LRR pulled down by EPF2 or EPF1 [9]: gradually decreased the amount
competition: amount of ERL1^LRR–TMM^LRR pulled down by EPF2 or EPF1 [10]: gradually decreased the amount

binding result [11]: binds
fold lower affinity than for ERL1^LRR–TMM^LRR [12]: ~10 fold
Kd [13]: 4 µM
Molecule: IGSTAPTCTYNECRGCRYKCRAEQVPVEGNDPINSAYHYRCVCHR [EPFL9 (STOMAGEN) peptide, residues 58–102]

binding result [13]: binds
binding result [14]: binds
binding result [15]: binds
binding result [16]: binds
B1: EPFL6 (CHALLAH, CHAL) peptide, residues 106–156 (peptide)
chain: LGSSPPRCSSKCGRCTPCKPVHVPVPPGTPVTAEYYPEAWRCKCGNKLYMP
